Activity calls are given as the source filed them. No rule for the calls is given here.

The target of assay [1] is Cannabinoid receptor 2 (Homo sapiens) (UniProt P34972). The assay is described as follows: Agonist activity at human recombinant cannabinoid CB2 receptor expressed in CHO cells at 10 uM by [35S]GTPgammaS binding assay. It counts as functional, cell-based. The method in brief: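 Single-point screen for G-protein activation at hCB2 with [35S]GTPγS binding, ligand at 10 µM. Response given relative to the 10 nM HU-210 agonist response, in percent. Mean SEM of at least three experiments, each done in duplicate.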
On the technique in general: GTPγS resists hydrolysis and so accumulates on activated G proteins.

Assay [2] addresses Cannabinoid receptor 1 (Rattus norvegicus) (UniProt P20272). Briefly: Antagonist activity at rat cannabinoid CB1 receptor in Wistar rat cerebellar membranes at 10 uM by [35S]GTPgammaS binding assay. It counts as functional, cell membranes. The conditions noted are these: Cerebellum, Membrane. The method in brief:
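Uses non-recombinant rat cerebellar membrane fractions as the CB1 source, with [35S]GTPγS binding. Ligand screened at 10 µM for its ability to antagonize the agonist response to 10 nM HU-210.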

The target in assay [3] is Cannabinoid receptor 2 (Homo sapiens) (UniProt P34972). The assay is described as follows: Agonist activity at human recombinant cannabinoid CB2 receptor expressed in CHO cells by [35S]GTPgammaS binding assay relative to HU-210. It counts as functional, cell-based. A digest of the protocol: (§1)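 hCB2 [35S]GTPγS binding concentration–response curves, run only for ligands giving over 50% relative activity at 10 µM. logEC50 and Emax come from nonlinear regression fitted to a sigmoidal concentration–response equation. Emax is given as percent of the 10 nM HU-210 response. Mean SEM of at least three experiments in duplicate.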

Assay [4] has the same target. Briefly: Agonist activity at human recombinant cannabinoid CB2 receptor expressed in CHO cells by [35S]GTPgammaS binding assay. It counts as functional, cell-based. A digest of the protocol: as §1
For assay [5], the target named is Cannabinoid receptor 1 (Rattus norvegicus) (UniProt P20272). The assay is described as follows: Antagonist activity at rat cannabinoid CB1 receptor in Wistar rat cerebellar membranes by [35S]GTPgammaS binding assay. It counts as functional, cell membranes. The following applies: Cerebellum, Membrane. The method in brief: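 Non-recombinant rat cerebellar membrane fractions, [35S]GTPγS binding. Compounds screened at a single concentration for their ability to antagonise the response to 10 nM HU-210 agonist.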
Cannabinoid receptor 1 (Rattus norvegicus), sequence (P20272 whole entry): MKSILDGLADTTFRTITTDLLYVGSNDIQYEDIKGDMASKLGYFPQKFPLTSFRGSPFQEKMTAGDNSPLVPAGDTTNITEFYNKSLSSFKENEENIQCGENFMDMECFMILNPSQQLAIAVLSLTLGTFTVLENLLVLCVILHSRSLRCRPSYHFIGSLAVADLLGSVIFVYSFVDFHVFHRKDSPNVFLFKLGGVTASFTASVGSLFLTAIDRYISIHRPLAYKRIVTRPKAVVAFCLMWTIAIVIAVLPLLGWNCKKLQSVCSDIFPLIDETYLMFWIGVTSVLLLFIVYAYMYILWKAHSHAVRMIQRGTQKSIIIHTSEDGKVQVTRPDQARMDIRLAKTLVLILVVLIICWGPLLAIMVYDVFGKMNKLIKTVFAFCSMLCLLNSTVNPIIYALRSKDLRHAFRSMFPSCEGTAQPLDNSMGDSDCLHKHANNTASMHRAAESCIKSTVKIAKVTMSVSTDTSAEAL

Cannabinoid receptor 2 (Homo sapiens), sequence (P34972 whole entry): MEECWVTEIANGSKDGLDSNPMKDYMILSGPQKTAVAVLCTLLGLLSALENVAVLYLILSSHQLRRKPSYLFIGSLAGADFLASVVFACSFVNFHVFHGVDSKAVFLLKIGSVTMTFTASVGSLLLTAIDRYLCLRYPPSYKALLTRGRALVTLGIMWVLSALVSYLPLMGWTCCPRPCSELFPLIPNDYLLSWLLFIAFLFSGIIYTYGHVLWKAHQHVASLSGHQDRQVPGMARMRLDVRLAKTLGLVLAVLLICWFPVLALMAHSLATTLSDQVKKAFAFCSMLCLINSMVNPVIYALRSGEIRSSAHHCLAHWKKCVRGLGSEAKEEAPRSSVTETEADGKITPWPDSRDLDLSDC

As to `c1ccc(Nc2cnc3ccccc3n2)cc1`, the Activity in assay [1] stood at 30%. For the same compound, the result in assay [2] was inactive.
On to `FC(F)(F)c1cccc(Nc2ncnc3ccccc23)c1`, for which the Activity in assay [1] was found to be 68%. Also, the Emax (commonly the size of the effect at its maximum, as opposed to the concentration needed) in assay [3] worked out at 79%. Moreover, the pEC50 (in general, the EC50 on a negative log10 scale, so that one unit is a factor of ten) in assay [4] was determined as 5.6. Moreover, the result in assay [2] was inactive.
As to `Clc1cccc(Nc2ccc3ccccc3n2)c1`, the Activity in assay [1] worked out at 58%. Further, the Emax in assay [3] came out at 70%. In addition, in assay [4], the pEC50 was determined as 5.6. Besides, the result in assay [2] was inactive.
For `c1ccc(Sc2ccc3ccccc3n2)cc1` the same measures were 47%, 61%, 5.4 and “inactive”.
Consider `FC(F)(F)c1cccc(Nc2nccc3ccccc23)c1`, for which the Activity in assay [1] turned out to be 102%. Besides, in assay [3], the maximum response (Emax) is 124%. In assay [4], the pEC50 is 5.8. The result in assay [2] was inactive.
`COc1cccc(Nc2ccc3ccccc3n2)c1`: in assay [1], the Activity was 50%. Further, the Emax in assay [3] stood at 61%. Also, in assay [4], the pEC50 was determined as 5.6. The outcome in assay [2] was inactive.
With `N#Cc1cccc(Nc2ccc3ccccc3n2)c1`, in assay [1], the Activity was found to be 25%. In assay [2], the outcome was inactive.
Consider `CCCCCCNc1ccc2ccccc2n1`, for which, in assay [1], the Activity was 10%. Besides, the result in assay [2] was inactive.
As to `COc1ccccc1Nc1ccc2ccccc2n1`, in assay [1], the Activity is 69%. In assay [3], the Emax was determined as 102%. Further, the pEC50 in assay [4] was found to be 5.3. Besides, in assay [2], the outcome was inactive.
As to `FC(F)(F)c1ccc(Nc2nccc3ccccc23)cc1`, the Activity in assay [1] was found to be 25%. The result in assay [2] was inactive.
For the compound `Clc1ccccc1Nc1ccc2ccccc2n1`, in assay [1], the Activity worked out at 56%. For the same compound, the Emax in assay [3] is 91%. Moreover, the pEC50 in assay [4] came out at 5.2. Further, the outcome in assay [2] was inactive.
For `c1ccc2nc(NC3CCCCC3)ccc2c1`, the Activity in assay [1] came to 57%. For the same compound, the maximum response (Emax) in assay [3] worked out at 88%. Besides, the pEC50 in assay [4] is 5.2. In assay [2], the outcome was inactive.
For `Oc1ccc(Nc2ccc3ccccc3n2)cc1`, the Activity in assay [1] worked out at 8%. Moreover, the result in assay [2] was inactive.
`FC(F)(F)c1ccccc1Nc1nccc2ccccc12`: the Activity in assay [1] was 43%. The result in assay [2] was inactive.
Consider `O=C(NCC1CCCCC1)c1cnc(Nc2cccc(C(F)(F)F)c2)c2ccccc12`, for which the Activity in assay [1] is 58%. Besides, the maximum response (Emax) in assay [3] came out at 67%. In addition, the pEC50 in assay [4] was 5.8. Also, the outcome in assay [2] was inactive.
As to `O=C(NCc1ccccc1)c1cc2ccccc2c(Nc2cccc(C(F)(F)F)c2)n1`, in assay [1], the Activity is 0%. In assay [2], the outcome was inactive.
On to `c1ccc(Nc2nccc3ccccc23)cc1`, for which the Activity in assay [1] was found to be 7%. Besides, in assay [2], the result was inactive.
Take `CN(C)c1ccc(Nc2ccc3ccccc3n2)cc1`: the Activity in assay [1] was 20%. Further, the outcome in assay [2] was inactive.
Consider `c1ccc(Oc2nccc3ccccc23)cc1`, for which the Activity in assay [1] stood at 31%. Also, in assay [2], the result was inactive.
For `c1ccc(CNc2ccc3ccccc3n2)cc1`, the Activity in assay [1] was found to be 20%. The result in assay [2] was inactive.
In the case of `O=C(NC1CCCCC1)c1cc2ccccc2c(Nc2cccc(C(F)(F)F)c2)n1`, the Activity in assay [1] was found to be 13%. In addition, in assay [2], the outcome was inactive.
The matching figures for `c1ccc2nc(NC3CCCC3)ccc2c1`: 22% and “inactive”.
In the case of `c1ccc(Nc2ncnc3ccccc23)cc1`, the Activity in assay [1] stood at 10%. The outcome in assay [2] was inactive.
As to `Brc1cccc(Nc2ccc3ccccc3n2)c1`, in assay [1], the Activity turned out to be 64%. The maximal response (Emax) in assay [3] amounted to 69%. In addition, the pEC50 in assay [4] worked out at 5.7. Also, in assay [2], the result was inactive.
With `O=C(c1cnc(Nc2cccc(C(F)(F)F)c2)c2ccccc12)N1CCOCC1`, the Activity in assay [1] worked out at 76%. The Emax in assay [3] turned out to be 75%. In assay [4], the negative logarithm of the EC50 (pEC50) is 7.8. Further, the logEC50 in assay [5] was determined as 5.
Take `c1ccc2nc(N3CCCCC3)ccc2c1`: the Activity in assay [1] turned out to be 10%. In assay [2], the outcome was inactive.
With `FC(F)(F)c1cccc(Nc2ccnc3ccccc23)c1`, in assay [1], the Activity came to 50%. Besides, the Emax in assay [3] was found to be 58%. Further, in assay [4], the pEC50 came to 5.5. In assay [2], the outcome was inactive.
On to `COc1ccccc1NC(=O)c1cnc(Nc2cccc(C(F)(F)F)c2)c2ccccc12`, for which the Activity in assay [1] is 1%. Moreover, the outcome in assay [2] was inactive.
As to `O=C(NC1CCCCC1)c1cnc(Nc2cccc(C(F)(F)F)c2)c2ccccc12`, in assay [1], the Activity was 54%. Also, in assay [3], the Emax is 73%. Also, the pEC50 in assay [4] was found to be 5.7. The result in assay [2] was inactive.
On to `OCCc1ccc(Nc2ccc3ccccc3n2)cc1`, for which the Activity in assay [1] worked out at 20%. In assay [2], the outcome was inactive.
For `c1ccc(Nc2ncc3ccccc3n2)cc1` the same measures were 38% and “inactive”.
Take `c1ccc(Oc2cnc3ccccc3c2)cc1`: in assay [1], the Activity worked out at 17%. Moreover, the outcome in assay [2] was inactive.
On to `COC(=O)c1cc2ccccc2c(Nc2cccc(C(F)(F)F)c2)n1`, for which the Activity in assay [1] stood at 4%. In addition, the outcome in assay [2] was inactive.
The matching figures for `c1ccc(Sc2nccc3ccccc23)cc1`: 33% and “inactive”.
As to `CCOC(=O)c1ccc(Nc2ccc3ccccc3n2)cc1`, the Activity in assay [1] turned out to be 3%. For the same compound, the result in assay [2] was inactive.
Turning to `c1ccc(Sc2cnc3ccccc3c2)cc1`, in assay [1], the Activity stood at 13%. Moreover, in assay [2], the outcome was inactive.
With `FC(F)(F)c1cccc(Nc2ncc3ccccc3n2)c1`, the Activity in assay [1] was determined as 53%. Also, the Emax in assay [3] turned out to be 67%. Besides, in assay [4], the pEC50 stood at 5.5. In addition, the result in assay [2] was inactive.
For `c1ccc(Nc2ccnc3ccccc23)cc1`, in assay [1], the Activity was found to be 9%. Moreover, the result in assay [2] was inactive.
Take `c1ccc2nc(N3CCOCC3)ccc2c1`: the Activity in assay [1] is 7%. Moreover, the outcome in assay [2] was inactive.
In the case of `FC(F)(F)c1cccc(Nc2ccc3ccccc3n2)c1`, in assay [1], the Activity amounted to 64%. Moreover, the maximal effect (Emax) in assay [3] is 65%. Also, the pEC50 in assay [4] stood at 5.9. The outcome in assay [2] was inactive.
For the compound `c1ccc(Nc2ccc3ccccc3n2)cc1`, the Activity in assay [1] came to 39%. Moreover, the result in assay [2] was inactive.
Consider `O=C(NCc1ccccc1)c1cnc(Nc2cccc(C(F)(F)F)c2)c2ccccc12`, for which the Activity in assay [1] stood at 21%. For the same compound, the result in assay [2] was inactive.
On to `COc1cc(C(F)(F)F)ccc1Nc1ccc2ccccc2n1`, for which, in assay [1], the Activity was found to be 33%. Moreover, the result in assay [2] was inactive.
For `FC(F)(F)c1ccccc1Nc1ccc2ccccc2n1`, the Activity in assay [1] was found to be 63%. Moreover, the Emax in assay [3] was 103%. Further, the pEC50 in assay [4] was 5.2. Also, in assay [2], the result was inactive.
In the case of `c1ccc(Cc2ccccc2Nc2ccc3ccccc3n2)cc1`, the Activity in assay [1] came out at 18%. Besides, in assay [2], the outcome was inactive.
Take `O=C(NCC1CCCCC1)c1cc2ccccc2c(Nc2cccc(C(F)(F)F)c2)n1`: the Activity in assay [1] was -2%. Besides, in assay [2], the result was inactive.
The matching figures for `c1ccc2nc(NCC3CCCCC3)ccc2c1`: 44% and “inactive”.
The matching figures for `FC(F)(F)c1ccc(Nc2ccc3ccccc3n2)cc1`: 48% and “inactive”.
As to `COc1ccc(Nc2ccc3ccccc3n2)cc1`, in assay [1], the Activity came out at 49%. The Emax in assay [3] came to 51%. In addition, the pEC50 in assay [4] is 5.7. Also, the outcome in assay [2] was inactive.
Regarding `Clc1ccc(Nc2ccc3ccccc3n2)cc1`, in assay [1], the Activity stood at 75%. In assay [3], the Emax was 80%. Besides, the pEC50 in assay [4] worked out at 5.7. For the same compound, in assay [2], the result was inactive.
`FC(F)(F)c1cccc(Nc2cnc3ccccc3n2)c1`: the Activity in assay [1] came to 52%. The Emax in assay [3] stood at 69%. Moreover, the pEC50 in assay [4] is 5.4. The result in assay [2] was inactive.

The values are drawn from ChEMBL document CHEMBL1641511, “Microwave-assisted synthesis of quinoline, isoquinoline, quinoxaline and quinazoline derivatives as CB2 receptor agonists” (Bioorg Med Chem, 2011).
